Measured values collected from several papers.
Compare with care: the assays were run in different laboratories.
Target: RAC-gamma serine/threonine-protein kinase (AKT3, Homo sapiens, UniProt Q9Y243)

SMILES	observed	action	method	tested at	measurement	value
COc1cc(Nc2ncc(F)c(Nc3ccc4c(n3)NC(=O)C(C)(C)O4)n2)cc(OC)c1OC	binding		competition with immobilised ligand	10 µM	inhibition	0%
Cn1cc(-c2cc(F)cc(N3CCn4c(cc5c4CCCC5)C3=O)c2CO)cc(Nc2ccc(N3CCN(C4COC4)CC3)cn2)c1=O	enzyme activity	inhibitor		0.1 µM	inhibition	5%
CC(C)(C)c1cc(C=C(C#N)C#N)cc(Br)c1O	enzyme activity	inhibitor		0.5 µM	remaining activity	111%
Cn1cncc1[C@](O)(COc1ccc(C#N)cc1-c1ccc(OC(F)(F)F)cc1)c1ccc(C#N)cc1	cell-free assay		competition with immobilised ligand	1 µM	remaining binding	100%
Cc1nn(C)cc1-c1nc2c(N3CCN(Cc4ccc(Cl)cc4)CC3)c(Cl)cnc2[nH]1	binding		competition with immobilised ligand	1 µM	remaining binding	100%
COc1ncccc1-c1cnn2ccc(N3CCN(C(=O)OC(C)C)CC3)nc12	binding		competition with immobilised ligand	1 µM	remaining binding	100%
N#CC1(c2ccccn2)CCN(Cc2cc(C(=O)O)c(=O)n3ccccc23)CC1	cell-free assay		competition with immobilised ligand	1 µM	remaining binding	100%
Cn1cc(-c2cccc(N3CCc4c(sc5c4CC(C)(C)C5)C3=O)c2CO)cc(Nc2ccncn2)c1=O	enzyme activity	inhibitor		1 µM	inhibition	6%
O=c1[nH]c2ccccc2n1C1CCN(Cc2ccc(-c3[nH]c4cc5ncnc5cc4nc3-c3ccccc3)cc2)CC1	cell-free assay			0.5 µM	remaining signal	103%
Nc1ncc(-c2nc(N3CCOCC3)nc(N3CCOCC3)n2)c(C(F)F)n1	binding		competition with immobilised ligand	10 µM	remaining binding	59%
